Measurements: ChEMBL document CHEMBL4808183, “Betulonic Acid Derivatives Interfering with Human Coronavirus 229E Replication via the nsp15 Endoribonuclease” (J Med Chem, 2021)
The source made the active and inactive calls. No cut-off for these calls is given here.

Columns and labels:
[1] = (§1) Antiviral activity against Human coronavirus 229E infected in human embryonic lung fibroblast cells assessed as reduction in virus-induced cytopathic effect incubated for 5 days by MTS cell viability assay; assay type: functional, cell-based; conditions: 120 h
Summary of the method: (§2)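 Confluent HEL cell cultures given serial compound dilutions together with HCoV-229E at MOI 100 and held 5 days at 35 °C. Virus-induced CPE was scored by microscopy. MTS reagent was then added and absorbance at 490 nm read 24 h later. EC50 was taken from the MTS or microscopic read-out and CC50 from MTS. SI = CC50/EC50, both by MTS. Mean ± SEM of three independent experiments.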

[2] = Antiviral activity against Human coronavirus 229E infected in human embryonic lung fibroblast cells assessed as reduction in virus-induced cytopathic effect incubated for 5 days by microscopy; assay type: functional, cell-based; conditions: 120 h; summary of the method: as §2
[3] = Cytotoxicity against mock-infected human embryonic lung fibroblast cells incubated for 5 days by MTS assay; assay type: cell-based; conditions: time 5 day; summary of the method: as §2
[4] = as §1, with “Selectivity index, ratio of CC50 for cytotoxicity against mock-infected human embryonic lung fibroblast cells incubated for 5 days by MTS assay to EC50 for antiviral” for “Antiviral”; assay type: toxicity, cell-based; conditions: time 5 day, read-out: Ratio CC50/EC50; summary of the method: as §2
Fibroblast [5] = experiment: Inhibition of nsp15 K60R drug-resistant mutant in Human coronavirus 229E infected in human embryonic lung fibroblast cells assessed as reduction in virus yield; assay type: cell-based
Summary of the method: (§3)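 Virus yield assay in confluent HEL cells. Serial compound dilutions were added, and cells were infected at MOI 100 with wild-type, EndoU-deficient (H250A nsp15) or passage-selected (K60R or T66I nsp15) HCoV-229E. After 4 h at 35 °C, the inoculum was removed and compound re-added. Supernatant was lysed at 3 days p.i. and N-gene RNA copies measured by one-step RT-qPCR. Results are fold reduction versus the no-compound control, from three independent experiments.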

Fibroblast [6] = experiment: Inhibition of nsp15 T66I drug-resistant mutant in Human coronavirus 229E infected in human embryonic lung fibroblast cells assessed as reduction in virus yield; assay type: cell-based; summary of the method: as §3
SARS-CoV-2 = experiment: Antiviral activity against SARS-CoV-2 infected in eGFP expressing Vero E6 cells assessed as reduction in virus-induced cytopathic effect cells pretreated for 24 hrs measure after 4 days post infection by MTS cell viability assay; assay type: functional, organism-based; conditions: Severe acute respiratory syndrome coronavirus 2
[7] = test system: Human immunodeficiency virus; experiment: Antiviral activity against HIV; assay type: functional, organism-based
[8] = test system: Herpes simplex virus unknown type; experiment: Antiviral activity against Herpes simplex virus; assay type: functional
Vaccinia virus = experiment: Antiviral activity against Vaccinia virus; assay type: functional, organism-based; conditions: Orthopoxvirus vaccinia
Human adenovirus 2 = experiment: Antiviral activity against Adenovirus; assay type: functional
[9] = test system: Vesicular stomatitis virus; experiment: Antiviral activity against Vesicular stomatitis virus; assay type: functional, organism-based
Coxsackievirus B4 = experiment: Antiviral activity against Coxsackie B4 virus; assay type: functional, organism-based
[10] = test system: Respiratory syncytial virus; experiment: Antiviral activity against Respiratory syncytial virus; assay type: functional, organism-based
Human respirovirus 3 = experiment: Antiviral activity against Parainfluenza-3 virus; assay type: functional, organism-based
Reovirus sp. = experiment: Antiviral activity against Reovirus-1; assay type: functional, organism-based
Sindbis virus = experiment: Antiviral activity against Sindbis virus; assay type: functional, organism-based
Punta Toro virus = experiment: Antiviral activity against Punta Toro virus; assay type: functional, organism-based
Yellow fever virus = experiment: Antiviral activity against Yellow fever virus; assay type: functional, organism-based
Influenza A virus = experiment: Antiviral activity against Influenza virus; assay type: functional
[11] = biological target: Replicase polyprotein 1ab (Human coronavirus 229E) (UniProt P0C6X1); experiment: Inhibition of nsp15 in Human coronavirus 229E infected in human embryonic lung fibroblast cells assessed as reduction in viral RNA synthesis at early stage of RNA synthesis at 15 uM treated 6 hrs post infection by RT-qPCR based time-of-addition assay; assay type: cell-based
Summary of the method: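 Confluent HEL cells infected with HCoV-229E (MOI 100). Compound at 15 μM was added at -0.5 to 8 h p.i. At 16 h p.i. cells were washed with ice-cold PBS and lysed on ice, then heated 10 min at 75 °C and DNase-treated. Viral RNA was measured by one-step RT-qPCR against the N gene, using a plasmid standard for absolute copies. Values are relative to the no-compound virus control, from two independent experiments.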

[12] = Antiviral activity against Human coronavirus 229E harboring reverse engineered EndoU-deficient H250A mutant infected in human embryonic lung fibroblast cells assessed as fold reduction in virus yield measured up to 40 uM; assay type: functional; conditions: dose microM <=40; summary of the method: as §3
[13] = biological target: Replicase polyprotein 1ab (Human coronavirus 229E) (UniProt P0C6X1); experiment: Inhibition of nsp15 in wild type Human coronavirus 229E infected in human embryonic lung fibroblast cells assessed as reduction in virus yield; assay type: cell-based
Summary of the method: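 Confluent HEL cells (or semiconfluent 16HBE) with serial compound dilutions, infected with wild-type HCoV-229E at MOI 100. After 4 h at 35 °C the inoculum was removed and compound re-added. Supernatants were taken at 3 days p.i., lysed, and heated 10 min at 75 °C. Three independent experiments.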

[14] = biological target: Replicase polyprotein 1ab (Human coronavirus 229E) (UniProt P0C6X1); experiment: Inhibition of nsp15 in Human coronavirus 229E infected in human embryonic lung fibroblast cells assessed as reduction in viral RNA synthesis at early stage of RNA synthesis at 6.3 uM treated 6 hrs post infection by RT-qPCR based time-of-addition assay; assay type: cell-based

Structure (SMILES) | EC50 [1] [µM] | EC50 [2] [µM] | CC50 at 120 h [3] [µM] | selectivity ratio at 120 h [4] | Activity [7] | Activity [8] | Activity (Vaccinia virus) | Activity (Human adenovirus 2) | Activity [9] | Activity (Coxsackievirus B4) | Activity [10] | Activity (Human respirovirus 3) | Activity (Reovirus sp.) | Activity (Sindbis virus) | Activity (Punta Toro virus) | Activity (Yellow fever virus) | Activity (Influenza A virus) | also measured
N#C[C@@]1(c2ccc3c(N)ncnn23)O[C@H](CO)[C@@H](O)[C@H]1O [GS-441524] | 2.3 | 3.2 | > 100 | > 44 |  |  |  |  |  |  |  |  |  |  |  |  |  | EC99 (Fibroblast [5]): > 40 µM; Activity (Fibroblast [6]): Active
CC(C)[C@@H]1CC[C@]2(C(=O)O)CC[C@]3(C)[C@H](CC[C@@H]4[C@@]5(C)Cc6nnn([C@@H](C)c7ccccc7)c6C(C)(C)[C@@H]5CC[C@]43C)[C@@H]12 | 13 | 6.1 | > 99 | > 7.6 | inactive | inactive | inactive | inactive | inactive | inactive | inactive | inactive | inactive | inactive | inactive | inactive | inactive | Activity (SARS-CoV-2): Active
C=C(C)[C@@H]1CC[C@]2(C(=O)O)CC[C@]3(C)[C@H](CC[C@@H]4[C@@]5(C)Cc6nnn([C@@H](C)c7ccccc7)c6C(C)(C)[C@@H]5CC[C@]43C)[C@@H]12 | 0.65 | 0.6 | 49 | 76 | inactive | inactive | inactive | inactive | inactive | inactive | inactive | inactive | inactive | inactive | inactive | inactive | inactive | Activity (SARS-CoV-2): Active; Activity [11]: Active; EC99 (Fibroblast [5]): 2.9 µM; Activity (Fibroblast [6]): inactive; fold change (FC) [12]: 23; fold change (FC) [13]: 1480
C=C(C)[C@@H]1CC[C@]2(C(=O)O)CC[C@]3(C)[C@H](CC[C@@H]4[C@@]5(C)Cc6nnn([C@H](C)c7ccccc7)c6C(C)(C)[C@@H]5CC[C@]43C)[C@@H]12 | 1.1 | 0.67 | > 100 | > 91 | inactive | inactive | inactive | inactive | inactive | inactive | inactive | inactive | inactive | inactive | inactive | inactive | inactive | 
C=C(C)[C@@H]1CC[C@]2(C(=O)O)CC[C@]3(C)[C@H](CC[C@@H]4[C@@]5(C)Cc6nnn(Cc7ccc(N(C)C)cc7)c6C(C)(C)[C@@H]5CC[C@]43C)[C@@H]12 | 0.54 | 0.51 | 16 | 31 | inactive | inactive | inactive | inactive | inactive | inactive | inactive | inactive | inactive | inactive | inactive | inactive | inactive | 
C=C(C)[C@@H]1CC[C@]2(C(=O)O)CC[C@]3(C)[C@H](CC[C@@H]4[C@@]5(C)Cc6nnn(Cc7ccc8c(c7)OCO8)c6C(C)(C)[C@@H]5CC[C@]43C)[C@@H]12 | 1.9 | 1.5 | 15 | 8 | inactive | inactive | inactive | inactive | inactive | inactive | inactive | inactive | inactive | inactive | inactive | inactive | inactive | 
CO/C1=C\C(C)=C\[C@@H](C)[C@@H](O)[C@@H](C)C/C(C)=C/C=C/[C@H](OC)[C@@H]([C@@H](C)[C@@H](O)[C@H](C)[C@@]2(O)C[C@@H](O)[C@H](C)[C@@H](C(C)C)O2)OC1=O |  |  |  |  |  |  |  |  |  |  |  |  |  |  |  |  |  | Activity [14]: Active
C=C(C)[C@@H]1CC[C@]2(C(=O)O)CC[C@]3(C)[C@H](CC[C@@H]4[C@@]5(C)Cc6nnn(Cc7ccc(F)cc7)c6C(C)(C)[C@@H]5CC[C@]43C)[C@@H]12 | 2.2 | 0.88 | 9.3 | 4 | inactive | inactive | inactive | inactive | inactive | inactive | inactive | inactive | inactive | inactive | inactive | inactive | inactive | 
C=C(C)[C@@H]1CC[C@]2(C(=O)O)CC[C@]3(C)[C@H](CC[C@@H]4[C@@]5(C)Cc6nnn(CCO)c6C(C)(C)[C@@H]5CC[C@]43C)[C@@H]12 | 3.3 | 2.2 | 4.9 | 1.5 | inactive | inactive | inactive | inactive | inactive | inactive | inactive | inactive | inactive | inactive | inactive | inactive | inactive | 
C=C(C)[C@@H]1CC[C@]2(C(=O)O)CC[C@]3(C)[C@H](CC[C@@H]4[C@@]5(C)Cc6nn[nH]c6C(C)(C)[C@@H]5CC[C@]43C)[C@@H]12 | 4.3 | 3.4 | 8.3 | 1.9 | inactive | inactive | inactive | inactive | inactive | inactive | inactive | inactive | inactive | inactive | inactive | inactive | inactive | 
C=C(C)[C@@H]1CC[C@]2(C(=O)O)CC[C@]3(C)[C@H](CC[C@@H]4[C@@]5(C)Cc6nnn(Cc7cc(OC)cc(OC)c7)c6C(C)(C)[C@@H]5CC[C@]43C)[C@@H]12 | 2.4 | 1.6 | 17 | 7 | inactive | inactive | inactive | inactive | inactive | inactive | inactive | inactive | inactive | inactive | inactive | inactive | inactive | 
